ChEMBL document CHEMBL1152859, “The novel phosphoramidate derivatives of NSAID 3-hydroxypropylamides: synthesis, cytostatic and antiviral activity evaluations” (Eur J Med Chem, 2009)
The source made the active and inactive calls. No cut-off for these calls is given here.

Assays:
Punta Toro virus = assay: Antiviral activity against Punta Toro virus infected in african green monkey Vero cells assessed as inhibition of virus-induced cytopathicity; type: functional, organism-based
Outline: (§1)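 Cells were infected with 100 CCID50 of virus for 2 h, then residual virus was removed. Medium with graded compound concentrations was added and cultures were kept 3 days at 37 °C. Cytopathogenicity was scored microscopically. EC50 is the concentration reducing virus-induced cytopathogenicity by 50%.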

MCF7 = assay: Cytostatic activity against human MCF7 cells after 72 hrs by MTT assay; type: functional, cell-based; details: MCF7, 72 h
Outline: (§2)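 Monolayer cells were grown in DMEM with 10% FBS, 2 mM L-glutamine, penicillin and streptomycin at 37 °C under 5% CO2. They were seeded on day 0 at 1 × 10⁴ to 3 × 10⁴ cells/ml and exposed to five 10-fold dilutions (10⁻⁸ to 10⁻⁴ M) for 72 h, with a solvent control. Read-out was MTT. Quadruplicates in three experiments (WI 38: one experiment). IC50 by linear regression of percentage-of-growth.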

HeLa = assay: Cytostatic activity against human HeLa cells after 72 hrs by MTT assay; type: functional, cell-based; outline: as §2
[1] = Cytostatic activity against human Molt4/C8 cells after 72 hrs by MTT assay; type: functional, cell-based; details: MOLT-4, 72 h
L1210 = assay: Cytostatic activity against mouse L1210 cells after 48 hrs by MTT assay; type: functional, cell-based; details: L1210, 48 h
[2] = system: Vesicular stomatitis virus; assay: Antiviral activity against Vesicular stomatitis virus infected in human HeLa cells assessed as inhibition of virus-induced cytopathicity; type: functional, organism-based
Outline: (§3)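 Cell cultures were exposed for 2 h to 100 CCID50 of virus, and residual virus was then removed. Infected cells were further incubated with medium containing varying compound concentrations for 3 days at 37 °C. Virus-induced cytopathogenicity was scored microscopically. EC50 is the concentration giving a 50% reduction of cytopathogenicity.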

[3] = system: Human immunodeficiency virus 2; assay: Antiviral activity against HIV2 ROD infected in human CEM cells assessed as inhibition of virus-induced cytopathicity; type: functional, organism-based; details: CCRF-CEM
Human alphaherpesvirus 2 = assay: Antiviral activity against Herpes simplex virus 2 infected in HEL cells assessed as inhibition of virus-induced cytopathicity; type: functional, organism-based
NCI-H460 = assay: Cytostatic activity against human H460 cells after 72 hrs by MTT assay; type: functional, cell-based; details: NCI-H460, 72 h; outline: as §2
MIA PaCa-2 = assay: Cytostatic activity against human MIAPaCa2 cells after 72 hrs by MTT assay; type: functional, cell-based; details: MIA PaCa-2, 72 h; outline: as §2
SW-620 = assay: Cytostatic activity against human SW620 cells after 72 hrs by MTT assay; type: functional, cell-based; details: SW-620, 72 h; outline: as §2
Vaccinia virus = assay: Antiviral activity against Vaccinia virus infected in HEL cells assessed as inhibition of virus-induced cytopathicity; type: functional, organism-based; details: Orthopoxvirus vaccinia; outline: as §3
Coxsackievirus B4 [4] = assay: Antiviral activity against Coxsackievirus B4 infected in african green monkey Vero cells assessed as inhibition of virus-induced cytopathicity; type: functional, organism-based; outline: as §1
Human respirovirus 3 = assay: Antiviral activity against Parainfluenza-3 virus infected in african green monkey Vero cells assessed as inhibition of virus-induced cytopathicity; type: functional, organism-based; outline: as §1
Cytomegalovirus = assay: Antiviral activity against Cytomegalovirus infected in HEL cells assessed as inhibition of virus-induced cytopathicity; type: functional, organism-based
Outline: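 Confluent HEL fibroblasts were infected with CMV strains Davis and AD-169 at 100 PFU per well for 2 h, then virus was removed. Graded concentrations were added in duplicate and cultures kept 7 days at 37 °C. Cytopathogenicity was scored microscopically after ethanol fixation and Giemsa staining. EC50 is the 50% reduction.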

[5] = system: Mammalian orthoreovirus 1; assay: Antiviral activity against Reovirus 1 infected in african green monkey Vero cells assessed as inhibition of virus-induced cytopathicity; type: functional, organism-based; outline: as §1
Human alphaherpesvirus 1 = assay: Antiviral activity against Herpes simplex virus 1 infected in HEL cells assessed as inhibition of virus-induced cytopathicity; type: functional, organism-based
Coxsackievirus B4 [6] = assay: Antiviral activity against Coxsackievirus B4 infected in human HeLa cells assessed as inhibition of virus-induced cytopathicity; type: functional, organism-based; outline: as §1
CCRF-CEM = assay: Cytostatic activity against human CEM cells after 72 hrs by MTT assay; type: functional, cell-based
[7] = system: Vesicular stomatitis virus; assay: Antiviral activity against Vesicular stomatitis virus infected in HEL cells assessed as inhibition of virus-induced cytopathicity; type: functional, organism-based; outline: as §3
Sindbis virus = assay: Antiviral activity against Sindbis virus infected in african green monkey Vero cells assessed as inhibition of virus-induced cytopathicity; type: functional, organism-based; outline: as §1
[8] = system: Respiratory syncytial virus; assay: Antiviral activity against Respiratory syncytial virus infected in human HeLa cells assessed as inhibition of virus-induced cytopathicity; type: functional, organism-based; outline: as §1
Human alphaherpesvirus 3 = assay: Antiviral activity against Varicella-Zoster virus infected in HEL cells assessed as inhibition of virus-induced cytopathicity; type: functional, organism-based
[9] = system: Human immunodeficiency virus 1; assay: Antiviral activity against HIV1 3B infected in human CEM cells assessed as inhibition of virus-induced cytopathicity; type: functional, organism-based; details: CCRF-CEM
[10] = Cytostatic activity against human WI38 cells after 72 hrs by MTT assay; type: ADME, cell-based; details: WI-38, 72 h; outline: as §2

SMILES | Activity (Punta Toro virus) | IC50 (MCF7) [µM] | IC50 (HeLa) [µM] | IC50 [1] [µM] | IC50 (L1210) [µM] | Activity [2] | Activity [3] | Activity (Human alphaherpesvirus 2) | IC50 (NCI-H460) [µM] | IC50 (MIA PaCa-2) [µM] | IC50 (SW-620) [µM] | Activity (Vaccinia virus) | Activity (Coxsackievirus B4 [4]) | Activity (Human respirovirus 3) | Activity (Cytomegalovirus) | Activity [5] | Activity (Human alphaherpesvirus 1) | Activity (Coxsackievirus B4 [6]) | IC50 (CCRF-CEM) [µM] | Activity [7] | also measured
O=C(Cc1ccccc1Nc1c(Cl)cccc1Cl)NCCCO | inactive | 39 | 46 | 215 | 200 | inactive | inactive | inactive | 68 | 54 | 36 | inactive | inactive | inactive | inactive | inactive | inactive | inactive | 212 | inactive | Activity (Sindbis virus): inactive; Activity [8]: inactive; Activity (Human alphaherpesvirus 3): inactive; Activity [9]: inactive
COC(=O)[C@H](C)NP(=O)(OCCCNC(=O)Cc1c(C)n(C(=O)c2ccc(Cl)cc2)c2ccc(OC)cc12)Oc1ccc(Cl)cc1 (stereo not given in full) | inactive | 16 | 17 | 28 | 24 | inactive | inactive | inactive | 18 | 8 | 15 | inactive | inactive | inactive | inactive | inactive | inactive | inactive | 11 | inactive | IC50 [10]: 16 µM; Activity (Sindbis virus): inactive; Activity [8]: inactive; Activity (Human alphaherpesvirus 3): inactive; Activity [9]: inactive
CC(C(=O)NCCCO)c1cccc(Oc2ccccc2)c1 (stereo not given) | inactive | > 100 | > 100 | 99 | 230 | inactive | inactive | inactive | > 100 | > 100 | > 100 | inactive | inactive | inactive | inactive | inactive | inactive | inactive | 71 | inactive | Activity (Sindbis virus): inactive; Activity [8]: inactive; Activity (Human alphaherpesvirus 3): inactive; Activity [9]: inactive
CC(C(=O)NCCCO)c1cccc(C(=O)c2ccccc2)c1 (stereo not given) | inactive | > 100 | > 100 | 97 | 273 | inactive | inactive | inactive | > 100 | > 100 | > 100 | inactive | inactive | inactive | inactive | inactive | inactive | inactive | 71 | inactive | Activity (Sindbis virus): inactive; Activity [8]: inactive; Activity (Human alphaherpesvirus 3): inactive; Activity [9]: inactive
COc1ccc2c(c1)c(CC(=O)NCCCO)c(C)n2C(=O)c1ccc(Cl)cc1 | inactive | 22 | 26 | 113 | 179 | inactive | inactive | inactive | > 100 | 44 | 47 | inactive | inactive | inactive | inactive | inactive | inactive | inactive | 78 | inactive | Activity (Sindbis virus): inactive; Activity [8]: inactive; Activity (Human alphaherpesvirus 3): inactive; Activity [9]: inactive
CC(C)Cc1ccc(C(C)C(=O)NCCCO)cc1 (stereo not given) | inactive | > 100 | > 100 | 93 | 213 | inactive | inactive | inactive | > 100 | ≥ 100 | > 100 | inactive | inactive | inactive | inactive | inactive | inactive | inactive | 55 | inactive | Activity (Sindbis virus): inactive; Activity [8]: inactive; Activity (Human alphaherpesvirus 3): inactive; Activity [9]: inactive
